Assay results: ChEMBL document CHEMBL4402598, “Design and Synthesis of Bitopic 2-Phenylcyclopropylmethylamine (PCPMA) Derivatives as Selective Dopamine D3 Receptor Ligands” (J Med Chem, 2020); call rule not given here

Tests used:
D(1B) dopamine receptor = D(1B) dopamine receptor (Homo sapiens, UniProt P21918); assay: Displacement of [3H]-SCH23390 from recombinant human D5 receptor transiently expressed in HEKT cell membranes measured after 90 mins by microbeta scintillation counting method
[1] = biological target: T1, 5-hydroxytryptamine receptor 2C (Homo sapiens, UniProt P28335); assay: Displacement of [3H]-Mesulergine from recombinant human 5HT2C receptor expressed in HEKT cell membranes measured after 90 mins by microbeta scintillation counting method
T1 sequence (P28335 whole entry): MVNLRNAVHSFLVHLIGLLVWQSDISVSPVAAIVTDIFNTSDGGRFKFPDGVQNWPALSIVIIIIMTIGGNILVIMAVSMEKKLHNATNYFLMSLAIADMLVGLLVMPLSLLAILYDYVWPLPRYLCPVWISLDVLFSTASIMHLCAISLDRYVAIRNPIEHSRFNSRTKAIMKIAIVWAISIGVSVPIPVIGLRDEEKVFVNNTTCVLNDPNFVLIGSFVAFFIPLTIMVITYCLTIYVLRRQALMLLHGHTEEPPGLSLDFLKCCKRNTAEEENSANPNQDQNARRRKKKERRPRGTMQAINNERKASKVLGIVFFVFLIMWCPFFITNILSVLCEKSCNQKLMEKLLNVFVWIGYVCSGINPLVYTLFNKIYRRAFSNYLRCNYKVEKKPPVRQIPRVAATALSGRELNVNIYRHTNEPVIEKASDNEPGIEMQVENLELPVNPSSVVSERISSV

[2] = biological target: 5-hydroxytryptamine receptor 2B (Homo sapiens, UniProt P41595); assay: Agonist activity at 5HT2B receptor (unknown origin) expressed in HEK293 cells co-expressing Gq assessed as induction of calcium mobilization measured at 1 sec interval for 60 secs by Fluo-4 calcium dye based FLIPR assay; type: cell-based; conditions: hek293, 1 min
[3] = biological target: 5-hydroxytryptamine receptor 2A (Homo sapiens, UniProt P28223); assay: Agonist activity at 5HT2A receptor (unknown origin) expressed in HEK293 cells co-expressing Gq assessed as induction of calcium mobilization measured at 1 sec interval for 60 secs by Fluo-4 calcium dye based FLIPR assay; type: cell-based; conditions: hek293, 1 min
[4] = biological target: T1, 5-hydroxytryptamine receptor 2C; assay: Agonist activity at human 5HT2C receptor stably expressed in HEK293 cells co-expressing Gq assessed as induction of calcium mobilization measured at 1 sec interval for 60 secs by Fluo-4 calcium dye based FLIPR assay; type: functional, cell-based
Outline: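 HEK293 cells stably expressing 5-HT2C, plated overnight in DMEM with 1% dialyzed FBS (15,000 cells/well), loaded with Fluo-4 Direct in HBSS/20 mM HEPES pH 7.4/2.5 mM probenecid for 50 min at 37 °C, then 10 min at room temperature. FLIPR read 1/s for 2 min; 10 s baseline subtracted from peak within 60 s; fold of basal. Mean of ≥3 experiments.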

D(4) dopamine receptor = biological target: T2, D(4) dopamine receptor (Homo sapiens, UniProt P21917); assay: Displacement of [3H]-N-methylspiperone from recombinant human D4 receptor stably expressed in HEK cell membranes measured after 90 mins by microbeta scintillation counting method
T2 sequence (P21917 whole entry): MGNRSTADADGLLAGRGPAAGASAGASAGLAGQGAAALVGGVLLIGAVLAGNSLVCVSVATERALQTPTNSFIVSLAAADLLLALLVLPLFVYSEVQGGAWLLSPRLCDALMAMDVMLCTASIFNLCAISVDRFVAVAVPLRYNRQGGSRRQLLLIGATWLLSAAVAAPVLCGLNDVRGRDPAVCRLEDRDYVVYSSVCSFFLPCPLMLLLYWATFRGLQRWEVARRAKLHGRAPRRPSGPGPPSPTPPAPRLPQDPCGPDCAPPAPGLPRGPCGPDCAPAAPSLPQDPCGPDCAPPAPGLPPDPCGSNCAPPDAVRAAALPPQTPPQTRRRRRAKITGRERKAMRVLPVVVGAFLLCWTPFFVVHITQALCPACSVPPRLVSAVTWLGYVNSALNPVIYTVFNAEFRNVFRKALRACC

D(1A) dopamine receptor = D(1A) dopamine receptor (Homo sapiens, UniProt P21728); assay: Displacement of [3H]-SCH23390 from recombinant human D1 receptor transiently expressed in HEKT cell membranes measured after 90 mins by microbeta scintillation counting method
D(2) dopamine receptor = D(2) dopamine receptor (Homo sapiens, UniProt P14416); assay: Displacement of [3H]-N-methylspiperone from recombinant human D2 receptor stably expressed in fibroblast cell membranes measured after 90 mins by microbeta scintillation counting method
Sequence of D(2) dopamine receptor (P14416 whole entry): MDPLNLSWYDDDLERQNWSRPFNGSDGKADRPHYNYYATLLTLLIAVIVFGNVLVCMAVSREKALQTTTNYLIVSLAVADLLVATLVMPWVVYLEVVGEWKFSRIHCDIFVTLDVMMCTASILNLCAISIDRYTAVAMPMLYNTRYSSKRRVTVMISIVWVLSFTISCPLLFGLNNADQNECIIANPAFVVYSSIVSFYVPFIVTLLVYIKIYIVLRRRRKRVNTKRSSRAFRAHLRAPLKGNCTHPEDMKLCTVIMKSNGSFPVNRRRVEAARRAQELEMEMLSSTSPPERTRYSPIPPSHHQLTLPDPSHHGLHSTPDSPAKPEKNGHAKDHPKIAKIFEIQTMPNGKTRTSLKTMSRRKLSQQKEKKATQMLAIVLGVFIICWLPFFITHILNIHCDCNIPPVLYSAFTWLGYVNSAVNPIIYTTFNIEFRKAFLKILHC

Sequence of 5-hydroxytryptamine receptor 2A (P28223 whole entry): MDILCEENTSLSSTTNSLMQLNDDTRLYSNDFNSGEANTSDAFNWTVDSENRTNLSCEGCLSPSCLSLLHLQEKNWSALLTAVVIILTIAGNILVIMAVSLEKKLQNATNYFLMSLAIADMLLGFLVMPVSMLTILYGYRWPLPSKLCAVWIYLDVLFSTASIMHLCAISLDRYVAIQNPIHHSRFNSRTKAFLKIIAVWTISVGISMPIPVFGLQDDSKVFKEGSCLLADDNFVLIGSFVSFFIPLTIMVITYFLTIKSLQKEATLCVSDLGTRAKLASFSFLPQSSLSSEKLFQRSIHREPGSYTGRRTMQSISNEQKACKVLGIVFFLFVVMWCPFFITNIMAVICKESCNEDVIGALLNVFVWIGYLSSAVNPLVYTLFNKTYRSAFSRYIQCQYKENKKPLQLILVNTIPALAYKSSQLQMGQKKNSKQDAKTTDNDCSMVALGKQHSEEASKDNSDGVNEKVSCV
Sequence of 5-hydroxytryptamine receptor 2B (P41595 whole entry): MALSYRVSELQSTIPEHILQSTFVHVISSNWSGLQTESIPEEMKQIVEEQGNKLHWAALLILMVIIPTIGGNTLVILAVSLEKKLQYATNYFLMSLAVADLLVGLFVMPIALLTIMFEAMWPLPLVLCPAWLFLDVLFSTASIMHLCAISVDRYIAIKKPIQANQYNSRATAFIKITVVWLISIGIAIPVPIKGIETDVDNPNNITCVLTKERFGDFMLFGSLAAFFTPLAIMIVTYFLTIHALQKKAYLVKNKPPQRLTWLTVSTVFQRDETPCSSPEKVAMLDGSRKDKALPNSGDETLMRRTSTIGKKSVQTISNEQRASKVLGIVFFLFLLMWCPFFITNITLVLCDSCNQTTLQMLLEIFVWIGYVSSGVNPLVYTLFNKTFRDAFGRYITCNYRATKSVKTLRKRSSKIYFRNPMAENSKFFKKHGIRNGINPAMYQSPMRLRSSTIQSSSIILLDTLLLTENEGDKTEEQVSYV
Sequence of D(1B) dopamine receptor (P21918 whole entry): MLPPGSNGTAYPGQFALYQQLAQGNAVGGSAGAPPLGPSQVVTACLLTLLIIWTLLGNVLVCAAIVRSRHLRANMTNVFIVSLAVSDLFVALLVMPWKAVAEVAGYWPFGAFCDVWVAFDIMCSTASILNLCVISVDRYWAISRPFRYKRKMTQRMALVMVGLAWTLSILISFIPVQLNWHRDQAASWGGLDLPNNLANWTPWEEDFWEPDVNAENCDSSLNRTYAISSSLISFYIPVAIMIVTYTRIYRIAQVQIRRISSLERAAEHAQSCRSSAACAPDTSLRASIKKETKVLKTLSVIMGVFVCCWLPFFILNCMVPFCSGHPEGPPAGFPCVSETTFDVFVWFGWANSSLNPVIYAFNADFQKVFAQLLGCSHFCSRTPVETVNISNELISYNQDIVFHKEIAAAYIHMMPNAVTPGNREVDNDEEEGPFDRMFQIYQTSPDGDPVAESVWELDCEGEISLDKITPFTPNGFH
Sequence of D(1A) dopamine receptor (P21728 whole entry): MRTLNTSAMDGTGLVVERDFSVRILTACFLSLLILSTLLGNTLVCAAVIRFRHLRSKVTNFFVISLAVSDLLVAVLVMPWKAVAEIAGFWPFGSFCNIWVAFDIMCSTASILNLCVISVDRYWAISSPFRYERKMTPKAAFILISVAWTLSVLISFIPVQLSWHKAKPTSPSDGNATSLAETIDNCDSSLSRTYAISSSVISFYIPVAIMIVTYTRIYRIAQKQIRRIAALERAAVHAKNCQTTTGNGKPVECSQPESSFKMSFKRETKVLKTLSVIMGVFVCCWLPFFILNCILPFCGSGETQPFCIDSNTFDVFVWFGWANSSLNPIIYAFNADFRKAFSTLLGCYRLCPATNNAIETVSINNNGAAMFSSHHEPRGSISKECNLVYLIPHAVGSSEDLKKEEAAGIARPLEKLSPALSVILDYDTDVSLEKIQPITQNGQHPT

SMILES | Ki (D(1B) dopamine receptor) | Ki [1] | Activity [2] | Activity [3] | EC50 [4] | Ki (D(4) dopamine receptor) | Ki (D(1A) dopamine receptor) | Ki (D(2) dopamine receptor)
CCCN(CCCCNC(=O)c1ccc(-c2ccccn2)cc1)C[C@H]1C[C@@H]1c1cccc(Cl)c1Cl.Cl | > 5000 nM | 44.7 nM | Not Active | Active | 738 nM | 912 nM | 2340 nM | –
CCCN(CCCCNC(=O)c1cc2ccccc2[nH]1)C[C@H]1C[C@@H]1c1cccc(Cl)c1Cl.Cl | > 5000 nM | 61.7 nM | Not Active | Active | 2550 nM | 676 nM | 1120 nM | 992 nM
CCCN(CCCCNC(=O)c1ccc2ccccc2c1)C[C@H]1C[C@@H]1c1cccc(Cl)c1Cl.Cl | > 5000 nM | 138 nM | Not Active | Active | 3540 nM | 776 nM | 1050 nM | 1150 nM
